{"source": "ChEMBL document CHEMBL4190220", "about": "“Withanolides from Aeroponically Grown Physalis peruviana and Their Selective Cytotoxicity to Prostate Cancer and Renal Carcinoma Cells” (J Nat Prod, 2017)", "key": {"LNCaP": {"test_system": "LNCaP", "experiment": "Cytotoxicity against human LNCAP cells assessed as reduction in cell viability after 72 hrs by CellTiter96 AQueous one solution cell proliferation assay", "assay_type": "functional, cell-based", "how_it_was_run": "(§1)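 MTS viability in RPMI with 5% fetal calf serum, 2.0 mM L-glutamine, nonessential amino acids, 1.0 mM pyruvate, penicillin/streptomycin, 10 mM HEPES and 2-mercaptoethanol. Cells were seeded at 10 000 (LNCaP) or 5000 (others) and grown overnight at 37 °C. Serial dilutions in DMSO went into triplicate wells for 72 h. MTS was read at 490 nm after 2 h. IC50 ± SD from dose–response curves, at least three independent experiments.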"}, "CWR22R": {"test_system": "CWR22R", "experiment": "Cytotoxicity against human 22Rv1 cells assessed as reduction in cell viability after 72 hrs by CellTiter96 AQueous one solution cell proliferation assay", "assay_type": "functional, cell-based", "details": "22Rv1, 72 h", "how_it_was_run": "as §1"}, "ACHN": {"test_system": "ACHN", "experiment": "Cytotoxicity against human ACHN cells assessed as reduction in cell viability after 72 hrs by CellTiter96 AQueous one solution cell proliferation assay", "assay_type": "functional, cell-based", "how_it_was_run": "as §1"}, "M14": {"test_system": "M14", "experiment": "Cytotoxicity against human M14 cells assessed as reduction in cell viability after 72 hrs by CellTiter96 AQueous one solution cell proliferation assay", "assay_type": "functional, cell-based", "details": "M14, 72 h", "how_it_was_run": "(§2)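 MTS viability in DMEM with 5% fetal calf serum, 2.0 mM L-glutamine, nonessential amino acids, 1.0 mM pyruvate, penicillin/streptomycin, 10 mM HEPES and 2-mercaptoethanol. 5000 cells were grown overnight at 37 °C. Serial DMSO dilutions went into triplicate wells for 72 h. MTS absorbance was read at 490 nm after 2 h. IC50 ± SD from at least three independent dose–response experiments.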"}, "SK-MEL-28": {"test_system": "SK-MEL-28", "experiment": "Cytotoxicity against human SK-MEL-28 cells assessed as reduction in cell viability after 72 hrs by CellTiter96 AQueous one solution cell proliferation assay", "assay_type": "functional, cell-based", "details": "SK-MEL-28, 72 h", "how_it_was_run": "as §2"}, "HFF": {"test_system": "HFF", "experiment": "Cytotoxicity against HFF cells assessed as reduction in cell viability after 72 hrs by CellTiter96 AQueous one solution cell proliferation assay", "assay_type": "cell-based", "details": "Homo sapiens", "how_it_was_run": "as §1"}}, "data": [{"smiles": "CC1=C(C)C(=O)O[C@@H]([C@](C)(O)[C@]2(O)CC[C@@]3(O)[C@@H]4[C@@H](O)C=C5CC=CC(=O)[C@]5(C)[C@H]4CC[C@]23C)C1", "values": [{"measurement": "IC50", "setting": "LNCaP", "value": 330, "unit": "nM"}, {"measurement": "IC50", "setting": "CWR22R", "value": 560, "unit": "nM"}, {"measurement": "IC50", "setting": "ACHN", "value": "> 2000", "unit": "nM"}, {"measurement": "IC50", "setting": "M14", "value": "> 2000", "unit": "nM"}, {"measurement": "IC50", "setting": "SK-MEL-28", "value": "> 2000", "unit": "nM"}, {"measurement": "IC50", "setting": "HFF", "value": "> 2000", "unit": "nM"}]}, {"smiles": "CC1=C(C)[C@H](O)[C@H]([C@](C)(O)[C@]2(O)CC[C@@]3(O)[C@@H]4C[C@H]5O[C@]56CC=CC(=O)[C@]6(C)[C@H]4CC[C@]23C)OC1=O", "values": [{"measurement": "IC50", "setting": "LNCaP", "value": "> 2000", "unit": "nM"}, {"measurement": "IC50", "setting": "CWR22R", "value": 890, "unit": "nM"}, {"measurement": "IC50", "setting": "ACHN", "value": "> 2000", "unit": "nM"}, {"measurement": "IC50", "setting": "M14", "value": "> 2000", "unit": "nM"}, {"measurement": "IC50", "setting": "SK-MEL-28", "value": "> 2000", "unit": "nM"}, {"measurement": "IC50", "setting": "HFF", "value": "> 2000", "unit": "nM"}]}, {"smiles": "CC1=C(C)C(=O)O[C@@H]([C@](C)(O)[C@]2(O)CC[C@@]3(O)[C@@H]4C[C@H]5O[C@]56[C@@H](O)C=CC(=O)[C@]6(C)[C@H]4CC[C@]23C)C1", "values": [{"measurement": "IC50", "setting": "LNCaP", "value": 160, "unit": "nM"}, {"measurement": "IC50", "setting": "CWR22R", "value": 90, "unit": "nM"}, {"measurement": "IC50", "setting": "ACHN", "value": "> 2000", "unit": "nM"}, {"measurement": "IC50", "setting": "M14", "value": "> 2000", "unit": "nM"}, {"measurement": "IC50", "setting": "SK-MEL-28", "value": "> 2000", "unit": "nM"}, {"measurement": "IC50", "setting": "HFF", "value": "> 2000", "unit": "nM"}]}, {"smiles": "C[C@H]1C[C@H]([C@](C)(O)[C@]2(O)CC[C@@]3(O)[C@@H]4C[C@H]5O[C@]56CC=CC(=O)[C@]6(C)[C@H]4CC[C@]23C)OC(=O)[C@@H]1C", "values": [{"measurement": "IC50", "setting": "LNCaP", "value": 290, "unit": "nM"}, {"measurement": "IC50", "setting": "CWR22R", "value": 210, "unit": "nM"}, {"measurement": "IC50", "setting": "ACHN", "value": "> 2000", "unit": "nM"}, {"measurement": "IC50", "setting": "M14", "value": "> 2000", "unit": "nM"}, {"measurement": "IC50", "setting": "SK-MEL-28", "value": "> 2000", "unit": "nM"}, {"measurement": "IC50", "setting": "HFF", "value": "> 2000", "unit": "nM"}]}, {"smiles": "CC1=C(C)C(=O)O[C@@H]([C@](C)(O)[C@]2(O)CC[C@@]3(O)[C@@H]4C[C@H]5O[C@]56CC=CC(=O)[C@]6(C)[C@H]4CC[C@]23C)C1", "note": "[WITHANOLIDE E]", "values": [{"measurement": "IC50", "setting": "LNCaP", "value": 60, "unit": "nM"}, {"measurement": "IC50", "setting": "CWR22R", "value": 70, "unit": "nM"}, {"measurement": "IC50", "setting": "ACHN", "value": 460, "unit": "nM"}, {"measurement": "IC50", "setting": "M14", "value": "> 2000", "unit": "nM"}, {"measurement": "IC50", "setting": "SK-MEL-28", "value": "> 2000", "unit": "nM"}, {"measurement": "IC50", "setting": "HFF", "value": "> 2000", "unit": "nM"}]}]}
